Series [1] is described as follows: Solubility of the compound in saline. Format: physicochemical. The conditions noted are these: buffer.
Series [2] addresses Kappa-type opioid receptor (Homo sapiens, UniProt P41145). Kind of series: Displacement of [3H]U69,593 from human kappa opioid receptor expressed in CHO cell membranes by micro-beta scintillation counting method. For orientation: Loss of bound radioactivity is the signal in a displacement assay; it reports binding, not function.
The next series concerns the target T1, Orexin receptor type 2 (Homo sapiens, UniProt O43614).
T1 sequence (O43614 whole entry): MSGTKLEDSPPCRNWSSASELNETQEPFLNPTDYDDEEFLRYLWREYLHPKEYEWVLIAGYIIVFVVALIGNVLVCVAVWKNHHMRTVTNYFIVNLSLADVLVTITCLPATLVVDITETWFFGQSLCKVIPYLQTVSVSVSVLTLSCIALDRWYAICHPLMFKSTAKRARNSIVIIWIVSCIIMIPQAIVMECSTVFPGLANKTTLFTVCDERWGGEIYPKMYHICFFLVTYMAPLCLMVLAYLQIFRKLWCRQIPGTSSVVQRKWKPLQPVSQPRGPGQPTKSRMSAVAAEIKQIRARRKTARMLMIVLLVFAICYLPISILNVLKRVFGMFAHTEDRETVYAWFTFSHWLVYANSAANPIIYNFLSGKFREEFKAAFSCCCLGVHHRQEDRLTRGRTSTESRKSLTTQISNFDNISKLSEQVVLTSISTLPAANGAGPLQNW
Nature of the series: Antagonist activity at human OX2R expressed in CHOK1 cells assessed as inhibition of orexin A-induced intracellular calcium level preincubated for 15 mins followed by orexin A addition by Fura-2-AM dye based fluorescence assay. Type of series: cell-based. The conditions noted are these: for inhibition (INH): human. The gist of the method:
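CHO cells expressing human OX1R or OX2R; calcium transient assay. IC50 came from concentration-response curves in at least three independent assays, each run in triplicate. Ki was derived by the Cheng-Prusoff equation and reported as mean ± SEM. […] Some compounds were tested as HCl, MeSO3H or 2H2SO4 salts.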
For orientation: A change in cytosolic calcium serves as a functional read-out for many receptors and channels.

In series [3] the target is T2, Orexin/Hypocretin receptor type 1 (Homo sapiens, UniProt O43613).
T2 sequence (O43613 whole entry): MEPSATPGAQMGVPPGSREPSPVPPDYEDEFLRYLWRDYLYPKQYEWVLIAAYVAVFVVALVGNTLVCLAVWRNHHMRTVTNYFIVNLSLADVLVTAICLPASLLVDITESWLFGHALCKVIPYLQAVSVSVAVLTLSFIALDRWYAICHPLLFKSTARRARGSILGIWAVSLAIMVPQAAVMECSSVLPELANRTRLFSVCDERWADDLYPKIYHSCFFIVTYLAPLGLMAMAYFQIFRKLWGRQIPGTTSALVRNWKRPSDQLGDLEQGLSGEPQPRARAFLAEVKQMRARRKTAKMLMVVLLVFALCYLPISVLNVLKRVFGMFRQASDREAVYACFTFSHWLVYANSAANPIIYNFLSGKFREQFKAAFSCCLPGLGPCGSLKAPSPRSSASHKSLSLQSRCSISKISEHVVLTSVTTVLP
Kind of series: Antagonist activity at human OX1R expressed in CHOK1 cells assessed as inhibition of orexin A-induced intracellular calcium level preincubated for 15 mins followed by orexin A addition by Fura-2-AM dye based fluorescence assay.

The nature of series [4]: Solubility of the compound in water. Type of series: physicochemical. The note with it: buffer.
A short description of series [5]: Selectivity index, ratio of IC50 for human OX2R expressed in CHOK1 cells to IC50 for human OX1R expressed in CHOK1 cells.
For a further series, the target named is Mu-type opioid receptor (Homo sapiens, UniProt P35372). Nature of the series: Displacement of [3H]DAMGO from human mu opioid receptor expressed in CHO cell membranes by micro-beta scintillation counting method.
The target of series [6] is Delta-type opioid receptor (Homo sapiens, UniProt P41143). Kind of series: Displacement of [3H]DPDPE from human delta opioid receptor expressed in CHO cell membranes by micro-beta scintillation counting method.
The subject of series [7] is Mus musculus. Nature of the series: Reduction in morphine dependence expression in ICR mouse assessed as inhibition of naloxone-precipitated diarrhea at 10 mg/kg, ip administered 30 mins prior to first morphine injection each day for 5 days followed by naloxone challenge 2 hrs post last morphine dose measured over 60 mins. Format: functional, organism-based.
For series [8], the system named is Mus musculus. Nature of the series: Reduction in morphine dependence expression in ICR mouse assessed as inhibition of naloxone-precipitated jumping behavior at 10 mg/kg, ip administered 30 mins prior to first morphine injection each day for 5 days followed by naloxone challenge 2 hrs post last morphine dose measured over 60 mins. Type of series: functional, organism-based.

Series [9] has as its system Mus musculus. Kind of series: Reduction in morphine dependence expression in ICR mouse assessed as inhibition of naloxone-precipitated body weight loss at 10 mg/kg, ip administered 30 mins prior to first morphine injection each day for 5 days followed by naloxone challenge 2 hrs post last morphine dose measured over 60 mins. Type of series: functional, organism-based.

Series [10] deals with T3, Orexin/Hypocretin receptor type 1 (Homo sapiens) (UniProt O43613).
T3 sequence (whole entry): T2 sequence (O43613 whole entry)

What is called Ki is a measure of affinity in units of concentration, obtained from inhibition or displacement.

Each structure is given as a SMILES string. The source made the active and inactive calls. The rule behind the calls is not given here.

Mu-type opioid receptor, sequence (P35372 whole entry): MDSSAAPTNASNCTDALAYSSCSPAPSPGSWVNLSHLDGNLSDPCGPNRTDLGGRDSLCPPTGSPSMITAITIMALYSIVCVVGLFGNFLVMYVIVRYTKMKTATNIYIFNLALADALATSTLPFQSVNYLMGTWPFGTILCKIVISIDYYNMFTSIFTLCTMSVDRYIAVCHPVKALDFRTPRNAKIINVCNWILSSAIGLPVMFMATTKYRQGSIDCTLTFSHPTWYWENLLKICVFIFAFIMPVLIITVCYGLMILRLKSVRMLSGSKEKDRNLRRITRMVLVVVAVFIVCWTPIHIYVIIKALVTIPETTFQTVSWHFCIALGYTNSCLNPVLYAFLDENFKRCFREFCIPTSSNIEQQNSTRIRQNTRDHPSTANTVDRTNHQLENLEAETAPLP
Kappa-type opioid receptor, sequence (P41145 whole entry): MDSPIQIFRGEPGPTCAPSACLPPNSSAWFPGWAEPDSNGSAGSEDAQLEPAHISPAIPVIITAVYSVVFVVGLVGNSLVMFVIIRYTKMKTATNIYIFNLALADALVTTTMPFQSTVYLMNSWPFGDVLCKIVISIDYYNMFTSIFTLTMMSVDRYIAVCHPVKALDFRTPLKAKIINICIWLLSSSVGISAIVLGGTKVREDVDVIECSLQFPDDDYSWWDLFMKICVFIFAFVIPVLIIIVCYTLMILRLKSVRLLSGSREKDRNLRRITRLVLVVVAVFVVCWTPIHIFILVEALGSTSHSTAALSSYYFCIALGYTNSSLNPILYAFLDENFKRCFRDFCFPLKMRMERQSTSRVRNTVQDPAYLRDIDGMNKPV
Delta-type opioid receptor, sequence (P41143 whole entry): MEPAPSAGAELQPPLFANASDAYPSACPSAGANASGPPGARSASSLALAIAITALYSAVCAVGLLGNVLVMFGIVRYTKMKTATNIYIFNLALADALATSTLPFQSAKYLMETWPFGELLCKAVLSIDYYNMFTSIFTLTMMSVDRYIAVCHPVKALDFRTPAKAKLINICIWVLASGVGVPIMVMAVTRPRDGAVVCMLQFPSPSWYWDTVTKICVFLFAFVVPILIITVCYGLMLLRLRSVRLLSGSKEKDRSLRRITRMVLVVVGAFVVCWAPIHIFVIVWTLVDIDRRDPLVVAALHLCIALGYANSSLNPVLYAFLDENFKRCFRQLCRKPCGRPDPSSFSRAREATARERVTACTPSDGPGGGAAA

Consider `Cc1cc(NC(=O)Nc2ccc(N(C)C)cc2)c2cc(F)cc(F)c2n1.Cl.Cl`, for which the solubility entry in series [1] and in [4] was “Insoluble” each time. In addition, the Ki in series [2] was above 1 µM; on Orexin receptor type 2 (read-out: Ki), 2.07 µM; in series [3] it was 0.0189 µM; on Mu-type opioid receptor, above 1 µM; in series [6], above 1 µM. Further, the “Ratio IC50” value in series [5] is recorded as below 88.4.
With `CN(C(=O)/C=C/c1ccoc1)[C@@H]1CC[C@@]2(O)[C@H]3Cc4cccc5c4[C@@]2(CCN3CC2CC2)[C@H]1O5`, the “inhibition (INH)” value on Orexin receptor type 2 is recorded as “Not Active”. Besides, in series [3], the inhibitory constant (Ki) was 1.24 µM.
With `COc1ccc2c3c1O[C@H]1[C@H](N(C)C(=O)/C=C/c4ccccn4)CC[C@@]4(O)[C@@H](C2)N(S(=O)(=O)c2ccccc2N(C)C)CC[C@]314`, the inhibition result in the series with Mus musculus [7], with Mus musculus [8] and in the series with Mus musculus [9] was “Active” in each case.
With `COc1ccc2c3c1O[C@H]1[C@H](N(C)C(=O)/C=C/c4ccoc4)CC[C@@]4(O)[C@@H](C2)N(S(=O)(=O)c2ccc(N(C)C)cc2)CC[C@]314.Cl`, the solubility entry in series [1] and in series [4] was “Insoluble” in each case. For the same molecule, the inhibitory constant (Ki) is above 1 µM in [2], 0.0129 µM in series [3], above 1 µM at Mu-type opioid receptor and above 1 µM in [6]. In addition, in [5], the “Ratio IC50” value is listed as below 88.4.
Take `COc1ccc2c3c1O[C@H]1[C@H](N(C)C(=O)/C=C/c4ccoc4)CC[C@@]4(O)[C@@H](C2)N(S(=O)(=O)c2ccccc2[N+](=O)[O-])CC[C@]314`: the solubility result in series [1] and in [4] was “Insoluble” each time. The molecule further displayed a Ke in [10] of 3.69 nM. The inhibitory constant (Ki) entry at Orexin receptor type 2 was “Not Active”; in series [3], 0.00181 µM. For the same molecule, in series [5], the “Ratio IC50” value is reported as below 88.4.
As for `COc1ccc2c3c1O[C@H]1[C@H](N(C)C(=O)/C=C/c4ccoc4)CC[C@@]4(O)[C@@H](C2)N(C(=O)c2ccc(C)cc2)CC[C@]314`, the solubility entry in series [1] and in [4] was “Insoluble” throughout. Further, the inhibition constant Ki at Orexin receptor type 2 (read-out: Ki) worked out at 0.725 µM; in series [3], 0.014 µM. The “Ratio IC50” value in [5] was below 88.4.
For the molecule `COc1ccc2c3c1O[C@H]1[C@H](N(C)C(=O)/C=C/c4ccoc4)CC[C@@]4(O)[C@@H](C2)N(C(=O)/C=C/c2ccccc2)CC[C@]314`, the solubility result in [1] and in [4] was “Insoluble” each time. For the same molecule, the inhibition constant Ki in [2] is above 1 µM; in series [3] it was 0.014 µM; on Mu-type opioid receptor, above 1 µM; in series [6], above 1 µM. Besides, in [5], the “Ratio IC50” value was below 88.4.
As for `COc1ccc2c3c1O[C@H]1[C@H](N(C)C(=O)/C=C/c4ccoc4)CC[C@@]4(O)[C@@H](C2)N(C(=O)C2CC2)CC[C@]314`, the solubility result in [1] and in series [4] was “Insoluble” in each case. The Ki in series [2] was above 1 µM; in series [3] it was 0.012 µM; on Mu-type opioid receptor, above 1 µM; in [6] it was above 1 µM. Also, the “Ratio IC50” value in series [5] is below 88.4.
On to `COc1ccc2c3c1O[C@H]1[C@H](N(C)C(=O)/C=C/c4ccoc4)CC[C@@]4(O)[C@@H](C2)N(CC2CC2)CC[C@]314`, for which the “inhibition (INH)” value on Orexin receptor type 2 was “Not Active”. The Ki in series [3] amounted to 0.0225 µM.
As for `CN(C(=O)/C=C/c1ccoc1)[C@@H]1CC[C@@]2(O)[C@H]3Cc4ccc(O)c5c4[C@@]2(CCN3CC2CC2)[C@H]1O5.Cl` [NALFURAFINE HYDROCHLORIDE], the solubility result in series [1] and in series [4] was “Insoluble” each time. On Orexin receptor type 2, the “inhibition (INH)” value is “Not Active”. The Ki is 0.25 µM in [3], 0.00599 µM at Mu-type opioid receptor and 0.693 µM in series [6].

Source of the values: ChEMBL document CHEMBL3992519 (J Med Chem, 2017).
